This note sets out measurements from ChEMBL document CHEMBL1122887, “Structure-activity studies on the N-terminal region of growth hormone releasing factor” (1985).

The test system of assay [1] is Rattus norvegicus. Kind of assay: Effect on plasma growth hormone in anesthetized rat at a dose of 5 ug/100 g of body weight. The assay is classed as functional. In short, it runs like this: (§1)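 Male Charles River rats (175–350 g) anesthetized with sodium pentobarbital (6 mg/100 g body wt); 30 min later, 6–9 per group received a single subcutaneous 0.5-mL injection of saline, GRF(1-29)NH₂ reference, or one of two analogue doses. Jugular vein blood was drawn 15 min post-injection, and plasma GH was measured by radioimmunoassay, reported as ng/mL ± SE.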

Assay [2] relates to Rattus norvegicus. Kind of assay: Effect on plasma growth hormone in anesthetized rat at a dose of 10 ug/100 g of body weight. In kind it is functional. The method in brief: as §1
Assay [3] deals with Rattus norvegicus. The experiment in a line: Percent growth hormone releasing activity in anesthetized rat relative to hpGRF (1-29)NH2; Not active. In kind it is functional, organism-based. In short, it runs like this:
(§2)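 In pentobarbital-anesthetized male Charles River rats (6–9/group), two subcutaneous analogue doses and GRF(1-29)NH₂ reference doses were given. Plasma GH was measured by radioimmunoassay in jugular blood taken 15 min post-injection. Relative potency with 95% confidence limits came from a four-point assay design by Pugsley's method. Not active means no activity at the doses tested.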

The test system of assay [4] is Rattus norvegicus. The experiment in a line: Effect on plasma growth hormone in anesthetized rat at a dose of 4 ug/100 g of body weight. In kind it is functional. In short, it runs like this:
as §1

Assay [5] relates to Rattus norvegicus. Kind of assay: Percent growth hormone releasing activity in anesthetized rat relative to hpGRF (1-29)NH2. The assay is classed as functional. In short, it runs like this:
as §2

Assay [6] relates to Rattus norvegicus. Kind of assay: Effect on plasma growth hormone in anesthetized rat at a dose of 20 ug/100 g of body weight. In kind it is functional. The method in brief: as §1
For assay [7], the system named is Rattus norvegicus. The experiment in a line: Effect on plasma growth hormone in anesthetized rat at a dose of 50 ug/100 g of body weight. In kind it is functional. In short, it runs like this:
as §1

The test system of assay [8] is Rattus norvegicus. Kind of assay: Effect on plasma growth hormone in anesthetized rat at a dose of 125 ug/100 g of body weight. In kind it is functional. The method in brief: as §1
In assay [9] the test system is Rattus norvegicus. The experiment in a line: Effect on plasma growth hormone in anesthetized rat at a dose of 0.25 ug/100 g of body weight. The assay is classed as functional. The method in brief: as §1
The subject of assay [10] is Rattus norvegicus. Kind of assay: Effect on plasma growth hormone in anesthetized rat at a dose of 0.62 ug/100 g of body weight. The assay is classed as functional. The method in brief:
as §1

Assay [11] has as its system Rattus norvegicus. The experiment in a line: Effect on plasma growth hormone in anesthetized rat at a dose of 3 ug/100 g of body weight. In kind it is functional. In short, it runs like this:
as §1

In assay [12] the test system is Rattus norvegicus. The experiment in a line: Effect on plasma growth hormone in anesthetized rat at a dose of 1.2 ug/100 g of body weight. In kind it is functional. In short, it runs like this: as §1
The test system of assay [13] is Rattus norvegicus. The experiment in a line: Effect on plasma growth hormone in anesthetized rat at a dose of 32 ug/100 g of body weight. In kind it is functional. In short, it runs like this: as §1
In assay [14] the test system is Rattus norvegicus. The experiment in a line: Effect on plasma growth hormone in anesthetized rat at a dose of 16 ug/100 g of body weight. In kind it is functional. In short, it runs like this: as §1

Active and inactive are the calls of the source.

Consider `CC[C@H](C)[C@H](NC(=O)[C@H](C)NC(=O)[C@H](CC(=O)O)NC(=O)[C@@H](Cc1ccccc1)NC(=O)[C@H](Cc1ccc(O)cc1)NC(C)=O)C(=O)N[C@@H](Cc1ccccc1)C(=O)N[C@H](C(=O)N[C@@H](CC(N)=O)C(=O)N[C@@H](CO)C(=O)N[C@@H](Cc1ccc(O)cc1)C(=O)N[C@@H](CCCN=C(N)N)C(=O)N[C@@H](CCCCN)C(=O)N[C@H](C(=O)N[C@@H](CC(C)C)C(=O)NCC(=O)N[C@@H](CCC(N)=O)C(=O)N[C@@H](CC(C)C)C(=O)N[C@@H](CO)C(=O)N[C@@H](C)C(=O)N[C@@H](CCCN=C(N)N)C(=O)N[C@@H](CCCCN)C(=O)N[C@@H](CC(C)C)C(=O)N[C@@H](CC(C)C)C(=O)N[C@@H](CCC(N)=O)C(=O)N[C@@H](CC(=O)O)C(=O)N[C@H](C(=O)N[C@@H](CCSC)C(=O)N[C@@H](CO)C(=O)N[C@@H](CCCN=C(N)N)C(N)=O)[C@@H](C)CC)C(C)C)[C@@H](C)O`, for which the Activity in assay [1] came out at 475 ng/mL; in assay [2], 422 ng/mL. Besides, the outcome in assay [3] was inactive.

In the case of `CC[C@H](C)[C@H](NC(=O)[C@H](C)NC(=O)[C@H](CC(=O)O)NC(=O)[C@H](C)NC(=O)[C@@H](N)Cc1ccc(O)cc1)C(=O)N[C@@H](Cc1ccccc1)C(=O)N[C@H](C(=O)N[C@H](CC(N)=O)C(=O)N[C@@H](CO)C(=O)N[C@@H](Cc1ccc(O)cc1)C(=O)N[C@@H](CCCN=C(N)N)C(=O)N[C@@H](CCCCN)C(=O)N[C@H](C(=O)N[C@@H](CC(C)C)C(=O)NCC(=O)N[C@@H](CCC(N)=O)C(=O)N[C@@H](CC(C)C)C(=O)N[C@@H](CO)C(=O)N[C@@H](C)C(=O)N[C@@H](CCCN=C(N)N)C(=O)N[C@@H](CCCCN)C(=O)N[C@@H](CC(C)C)C(=O)N[C@@H](CC(C)C)C(=O)N[C@@H](CCC(N)=O)C(=O)N[C@@H](CC(=O)O)C(=O)N[C@H](C(=O)N[C@@H](CCSC)C(=O)N[C@@H](CO)C(=O)N[C@@H](CCCN=C(N)N)C(N)=O)[C@@H](C)CC)C(C)C)[C@@H](C)O`, the results for the Activity in [4], in assay [5] and in [2] were 1296 ng/mL, 221% and 2397 ng/mL, respectively.

Take `CC[C@H](C)[C@H](NC(=O)[C@H](C)NC(=O)[C@H](CC(=O)O)NC(=O)[C@H](C)NC(=O)[C@@H](N)Cc1ccc(O)cc1)C(=O)N[C@@H](Cc1ccccc1)C(=O)N[C@H](C(=O)N[C@@H](CC(N)=O)C(=O)N[C@@H](CO)C(=O)N[C@@H](Cc1ccc(O)cc1)C(=O)N[C@@H](CCCN=C(N)N)C(=O)N[C@@H](CCCCN)C(=O)N[C@H](C(=O)N[C@@H](CC(C)C)C(=O)NCC(=O)N[C@@H](CCC(N)=O)C(=O)N[C@@H](CC(C)C)C(=O)N[C@@H](CO)C(=O)N[C@@H](C)C(=O)N[C@@H](CCCN=C(N)N)C(=O)N[C@@H](CCCCN)C(=O)N[C@@H](CC(C)C)C(=O)N[C@@H](CC(C)C)C(=O)N[C@@H](CCC(N)=O)C(=O)N[C@@H](CC(=O)O)C(=O)N[C@H](C(=O)N[C@@H](CCSC)C(=O)N[C@@H](CO)C(=O)N[C@@H](CCCN=C(N)N)C(N)=O)[C@@H](C)CC)C(C)C)[C@@H](C)O`: the Activity in [6] was found to be 1781 ng/mL.

On to `CC[C@H](C)[C@H](NC(=O)[C@H](C)NC(=O)[C@H](CC(=O)O)NC(=O)[C@@H](C)NC(=O)[C@@H](Cc1ccc(O)cc1)NC(C)=O)C(=O)N[C@@H](Cc1ccccc1)C(=O)N[C@H](C(=O)N[C@@H](CC(N)=O)C(=O)N[C@@H](CO)C(=O)N[C@@H](Cc1ccc(O)cc1)C(=O)N[C@@H](CCCN=C(N)N)C(=O)N[C@@H](CCCCN)C(=O)N[C@H](C(=O)N[C@@H](CC(C)C)C(=O)NCC(=O)N[C@@H](CCC(N)=O)C(=O)N[C@@H](CC(C)C)C(=O)N[C@@H](CO)C(=O)N[C@@H](C)C(=O)N[C@@H](CCCN=C(N)N)C(=O)N[C@@H](CCCCN)C(=O)N[C@@H](CC(C)C)C(=O)N[C@@H](CC(C)C)C(=O)N[C@@H](CCC(N)=O)C(=O)N[C@@H](CC(=O)O)C(=O)N[C@H](C(=O)N[C@@H](CCSC)C(=O)N[C@@H](CO)C(=O)N[C@@H](CCCN=C(N)N)C(N)=O)[C@@H](C)CC)C(C)C)[C@@H](C)O` (stereo in doubt; 5), for which the Activity in assay [7] was 435 ng/mL; in assay [5] it was less than 5%; in assay [8], 670 ng/mL.

`CC[C@H](C)[C@H](NC(=O)[C@H](C)NC(=O)[C@H](CC(=O)O)NC(=O)[C@@H](C)NC(=O)[C@@H](Cc1ccc(O)cc1)NC(C)=O)C(=O)N[C@@H](Cc1ccccc1)C(=O)N[C@H](C(=O)N[C@@H](CC(N)=O)C(=O)N[C@@H](CO)C(=O)N[C@@H](Cc1ccc(O)cc1)C(=O)N[C@@H](CCCN=C(N)N)C(=O)N[C@@H](CCCCN)C(=O)N[C@H](C(=O)N[C@@H](CC(C)C)C(=O)NCC(=O)N[C@@H](CCC(N)=O)C(=O)N[C@@H](CC(C)C)C(=O)N[C@@H](CO)C(=O)N[C@@H](C)C(=O)N[C@@H](CCCN=C(N)N)C(=O)N[C@@H](CCCCN)C(=O)N[C@@H](CC(C)C)C(=O)N[C@@H](CC(C)C)C(=O)N[C@@H](CCC(N)=O)C(=O)N[C@@H](CC(=O)O)C(=O)N[C@H](C(=O)N[C@@H](CCSC)C(=O)N[C@@H](CO)C(=O)N[C@@H](CCCN=C(N)N)C(N)=O)[C@@H](C)CC)C(C)C)[C@@H](C)O` (stereo in doubt; 12): the results for the Activity in assay [5], in [9] and in assay [10] were 3817%, 1235 ng/mL and 2386 ng/mL, respectively.

Turning to `CC[C@H](C)[C@H](NC(=O)[C@H](C)NC(=O)[C@H](CC(=O)O)NC(=O)[C@@H](C)NC(=O)[C@@H](Cc1ccc(O)cc1)NC(C)=O)C(=O)N[C@@H](Cc1ccccc1)C(=O)N[C@H](C(=O)N[C@@H](CC(N)=O)C(=O)N[C@@H](CO)C(=O)N[C@@H](Cc1ccc(O)cc1)C(=O)N[C@@H](CCCN=C(N)N)C(=O)N[C@@H](CCCCN)C(=O)N[C@H](C(=O)N[C@@H](CC(C)C)C(=O)NCC(=O)N[C@@H](CCC(N)=O)C(=O)N[C@@H](CC(C)C)C(=O)N[C@@H](CO)C(=O)N[C@@H](C)C(=O)N[C@@H](CCCN=C(N)N)C(=O)N[C@@H](CCCCN)C(=O)N[C@@H](CC(C)C)C(=O)N[C@@H](CC(C)C)C(=O)N[C@@H](CCC(N)=O)C(=O)N[C@@H](CC(=O)O)C(=O)N[C@H](C(=O)N[C@@H](CCSC)C(=O)N[C@@H](CO)C(=O)N[C@@H](CCCN=C(N)N)C(N)=O)[C@@H](C)CC)C(C)C)[C@@H](C)O` (stereo in doubt; 13), the Activity stood at 1297% in assay [5], 3504 ng/mL in assay [11] and 1329 ng/mL in assay [12].

Regarding `CC[C@H](C)[C@H](NC(=O)[C@H](C)NC(=O)[C@H](CC(=O)O)NC(=O)[C@@H](C)NC(=O)[C@@H](Cc1ccc(O)cc1)NC(C)=O)C(=O)N[C@@H](Cc1ccccc1)C(=O)N[C@H](C(=O)N[C@@H](CC(N)=O)C(=O)N[C@@H](CO)C(=O)N[C@@H](Cc1ccc(O)cc1)C(=O)N[C@@H](CCCN=C(N)N)C(=O)N[C@@H](CCCCN)C(=O)N[C@H](C(=O)N[C@@H](CC(C)C)C(=O)NCC(=O)N[C@@H](CCC(N)=O)C(=O)N[C@@H](CC(C)C)C(=O)N[C@@H](CO)C(=O)N[C@@H](C)C(=O)N[C@@H](CCCN=C(N)N)C(=O)N[C@@H](CCCCN)C(=O)N[C@@H](CC(C)C)C(=O)N[C@@H](CC(C)C)C(=O)N[C@@H](CCC(N)=O)C(=O)N[C@@H](CC(=O)O)C(=O)N[C@H](C(=O)N[C@@H](CCSC)C(=O)N[C@@H](CO)C(=O)N[C@@H](CCCN=C(N)N)C(N)=O)[C@@H](C)CC)C(C)C)[C@@H](C)O` (stereo in doubt; 19), the Activity in [13] was found to be 2378 ng/mL; in assay [5], 52%; in assay [14], 504 ng/mL.
